Laboratory results: ChEMBL document CHEMBL1156796, “Design, synthesis, and antihepatitis B virus activities of novel 2-pyridone derivatives” (J Med Chem, 2010)

Key:
Hepatitis B virus [1] = assay: Antiviral activity against HBV infected in human HepG2(2.2.15) cells assessed as inhibition of HBsAg level after 9 days by ELISA; assay type: functional, organism-based; conditions: HepG2 2.2.15, 216 h
[2] = Selectivity index, ratio of CC50 for human HepG2(2.2.15) cells to IC50 for HBV infected in human HepG2(2.2.15) cells assessed as inhibition of HBeAg; assay type: functional
[3] = Cytotoxicity against human HepG2(2.2.15) cells; assay type: cell-based
[4] = Selectivity index, ratio of CC50 for human HepG2(2.2.15) cells to IC50 for HBV infected in human HepG2(2.2.15) cells assessed as inhibition of HBsAg; assay type: functional
In short: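 MTT at 5 g/L added 4 h before lysis in 10% SDS/50% DMF, pH 7.2, with OD read at 570 nm. IC50: HBsAg in day-9 supernatants measured by ELISA. SI = CC50/IC50.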

[5] = Selectivity index, ratio of CC50 for human HepG2(2.2.15) cells to IC50 for HBV infected in human HepG2(2.2.15) cells assessed as inhibition of HBV DNA replication; assay type: functional
Hepatitis B virus [6] = assay: Antiviral activity against HBV infected in human HepG2(2.2.15) cells assessed as inhibition of HBeAg level after 9 days by ELISA; assay type: functional, organism-based; conditions: HepG2 2.2.15, 216 h
Hepatitis B virus [7] = assay: Antiviral activity against HBV infected in human HepG2(2.2.15) cells assessed as inhibition of HBV DNA replication after 9 days by PCR; assay type: functional, organism-based
[8] = Hepatitis B virus, HepG2 2.2.15, 216 h, read-out: IC50

Row | SMILES | IC50 (Hepatitis B virus [1]) | Ratio CC50/IC50 [2] | CC50 [3] | Ratio CC50/IC50 [4] | Ratio CC50/IC50 [5] | IC50 (Hepatitis B virus [6]) | IC50 (Hepatitis B virus [7]; [8]) | IC50 (Hepatitis B virus [7]; hepg2 2.2.15)
1 | COc1ccc(/C(=N/Cc2ccccc2)c2ccc(=O)n(Cc3ccccc3)c2)c(O)c1 | 40 µM | 23.18 | 102 µM | 2.55 | 3.24 | 4.4 µM | 31.5 µM | –
2 | COc1ccc(C(=O)c2ccc(=O)n(-c3ccccc3C)c2)c(O)c1 | 18 µM | >1194 | > 119 µM | >6.63 | >10.85 | 0.1 µM | 11 µM | –
3 | C=CC/N=C(\c1ccc(=O)n(CC=C)c1)c1ccc(OC)cc1O | 98 µM | 0.5 | 20 µM | 0.2 | 1.67 | 40 µM | 12 µM | –
4 | COc1ccc(/C(=N/C2CC2)c2ccc(=O)n(C3CC3)c2)c(O)c1 | 123 µM | 16.4 | 164 µM | 1.33 | <0.35 | 10 µM | > 462 µM | –
5 | COc1ccc(C(=O)c2ccc(=O)n(-c3ccc(F)cc3)c2)c(O)c1 | > 118 µM | – | > 118 µM | – | >1.2 | > 118 µM | 98.3 µM | –
6 | COc1ccc(/C(=N/Cc2ccc(C)cc2)c2ccc(=O)n(Cc3ccc(C)cc3)c2)c(O)c1 | > 118 µM | <0.17 | 20 µM | <0.17 | 0.92 | > 118 µM | 21.7 µM | –
7 | Nc1ncnc2c1ncn2CCOCP(=O)(O)O [ADEFOVIR] | 305 µM | 1.89 | 540 µM | 1.77 | 1044.5 | 286 µM | 0.517 µM | –
8 | COc1ccc(C(=O)c2ccc(=O)n(-c3cccc(C)c3)c2)c(O)c1 | 29 µM | 530 | 159 µM | 5.48 | 198.75 | 0.3 µM | 0.8 µM | –
9 | COc1ccc(/C(=N/C(C)C)c2ccc(=O)n(C(C)C)c2)c(O)c1 | > 122 µM | >2.26 | > 122 µM | – | – | 54 µM | > 122 µM | –
10 | CCCCC/N=C(\c1ccc(=O)n(CCCCC)c1)c1ccc(OC)cc1O | 29 µM | 19.6 | 98 µM | 3.38 | 3.27 | 5 µM | 30 µM | –
11 | CCC/N=C(\c1ccc(=O)n(CCC)c1)c1ccc(OC)cc1O | > 122 µM | <1 | 120 µM | <1 | 3.55 | > 122 µM | 33.8 µM | –
12 | COc1ccc(/C(=N/Cc2ccc(F)cc2F)c2ccc(=O)n(Cc3ccc(F)cc3F)c2)c(O)c1 | 13 µM | 0.25 | 10 µM | 0.77 | 3.33 | 40 µM | 3 µM | –
13 | COc1ccc(C(=O)c2ccc(=O)n(-c3ccc([N+](=O)[O-])cc3)c2)c(O)c1 | > 109 µM | <1.07 | 177 µM | <1.07 | – | > 109 µM | – | Not Active
14 | COc1ccc(C(=O)c2ccc(=O)n(C3CCCCC3)c2)c(O)c1 | 99 µM | 20.55 | 15 µM | 0.15 | 0.15 | 0.73 µM | 99.6 µM | –
15 | COc1ccc(/C(=N/Cc2ccc(F)cc2)c2ccc(=O)n(Cc3ccc(F)cc3)c2)c(O)c1 | > 86.9 µM | <0.12 | 10 µM | <0.12 | 0.15 | > 86.9 µM | 64.5 µM | –
16 | COc1ccc(C(=O)c2ccc(=O)n(-c3ccc(C(C)=O)cc3)c2)c(O)c1 | > 110 µM | 0.17 | 133 µM | <1.21 | 11.88 | 774 µM | 11.2 µM | –
17 | COc1ccc(C(=O)c2ccc(=O)n(-c3cc(C)ccc3C)c2)c(O)c1 | 13 µM | 0.01 | 0.5 µM | 0.04 | 1 | 38 µM | 0.5 µM | –
18 | COc1ccc(C(=O)c2ccc(=O)n(-c3ccccc3)c2)c(O)c1 | 176 µM | 2.36 | 179 µM | 1.02 | 8.95 | 76 µM | 20 µM | –
19 | COc1ccc(C(=O)c2ccc(=O)n(/C=C/Nc3cccc4ccccc34)c2)c(O)c1 | 77 µM | <2.5 | 244 µM | 3.17 | <0.67 | > 97 µM | > 364 µM | –
20 | CCCn1cc(C(=O)c2ccc(OC)cc2O)ccc1=O | > 139 µM | 2.83 | 131 µM | – | 3.93 | 46.3 µM | 33.3 µM | –
21 | COc1ccc(C(=O)c2ccc(=O)n(C(C)C)c2)c(O)c1 | 846 µM | <0.82 | 696 µM | 0.82 | 4.09 | > 846 µM | 170 µM | –
22 | COc1ccc(/C(=N/Cc2ccccc2F)c2ccc(=O)n(Cc3ccccc3F)c2)c(O)c1 | 72 µM | 1.7 | 51 µM | 0.71 | 0.55 | 30 µM | 92.6 µM | –
23 | COc1ccc(-n2cc(C(=O)c3ccc(OC)cc3O)ccc2=O)cc1 | > 114 µM | 1.56 | 346 µM | – | 66.54 | 222 µM | 5.2 µM | –
24 | COc1ccc(C(=O)c2ccc(=O)n(-c3ccccc3OC)c2)c(O)c1 | > 114 µM | >2.3 | > 114 µM | – | >1.5 | 49 µM | 76 µM | –
25 | CCOc1ccc(-n2cc(C(=O)c3ccc(OC)cc3O)ccc2=O)cc1 | > 110 µM | >1.99 | > 110 µM | – | >532 | 55 µM | 0.206 µM | –
26 | COc1ccc(C(=O)c2ccc(=O)n(-c3ccc(C)cc3)c2)c(O)c1 | > 119 µM | >59.7 | > 119 µM | – | >23.9 | 2 µM | 5 µM | –
27 | COc1ccc(/C(=N/Cc2ccc(F)c(F)c2)c2ccc(=O)n(Cc3ccc(F)c(F)c3)c2)c(O)c1 | 496 µM | <0.5 | 201 µM | 0.41 | 2.07 | > 403 µM | 97.5 µM | –
